Test results: paper PMC3709443 (Natural product communications, 2009)
Converted amounts (≈) assume the structure as drawn. Like-named read-outs stand apart in the source and are kept apart here.

Key:
[1] = system: Leishmania donovani promastigotes; test: Antileishmanial assay; type: cell-based; settings: for IC50 / IC90: Leishmania donovani, 72 h; for IC50: read-out: L. donovani IC50; for IC90: read-out: L. donovani IC90; for L. donovani IC50 / L. donovani IC90: promastigotes, 26°C, 72 hours
How it was run: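 L. donovani promastigote culture at 2×10^6 cells/mL exposed to diluted test compound in 96-well format. Incubation 26°C, 72 h. Growth read by Alamar blue. IC50 computed from the growth-inhibition curve. Pentamidine and amphotericin B served as reference agents.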

[2] = system: P. falciparum D6 (chloroquine-sensitive clone); test: Antimalarial parasite LDH assay, D6 strain; type: cell-based, Plasmodium falciparum; settings: for P. falciparum D6 IC50: chloroquine-sensitive clone, 72 h, pLDH readout; for IC50: Plasmodium falciparum, D6, 72 h, read-out: P. falciparum D6 IC50
[3] = system: P. falciparum W2 (chloroquine-resistant clone); test: Antimalarial parasite LDH assay, W2 strain; type: cell-based, Plasmodium falciparum; settings: for P. falciparum W2 IC50: chloroquine-resistant clone, 72 h, pLDH readout; for IC50: Plasmodium falciparum, W2, 72 h, read-out: P. falciparum W2 IC50
[4] = system: VERO cells (monkey kidney fibroblasts); test: Cytotoxicity to VERO cells; type: cell-based; settings: for VERO cells IC50: Table 2, maximum dose tested 4760 ng/mL; for IC50: Primates, Vero
[5] = system: Cryptococcus neoformans ATCC 90113; test: Antimicrobial susceptibility assay, C. neoformans; type: cell-based; settings: for C. neoformans IC50: first value of IC50/MIC, 50% inhibition of growth; for C. neoformans MIC: second value of IC50/MIC, no detectable growth
How it was run: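 Modified CLSI broth dilution. Test compound in DMSO, serially diluted in 20% DMSO/saline, duplicate wells. Inoculum in assay medium to target CFU/mL, with growth, solvent and media controls. Absorbance at 630 nm before and after incubation. IC50 from percent growth vs concentration. MIC is the lowest concentration without detectable growth. MFC comes from 5 μL of clear wells plated on agar, no growth. Amphotericin B control.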

[6] = system: Escherichia coli ATCC 35218; test: Antimicrobial susceptibility assay, E. coli; type: cell-based; settings: for E. coli IC50: first value of IC50/MIC
How it was run: (§1)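 Modified CLSI broth dilution with test compound dissolved in DMSO and serially diluted in 20% DMSO/saline, in duplicate. Inoculum prepared to target CFU/mL. Plates read at 630 nm before and after incubation. IC50 from percent growth vs concentration. MIC is the lowest concentration with no detectable growth. MBC is the lowest concentration giving no growth when 5 μL from clear wells is subcultured on agar. Ciprofloxacin control.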

[7] = system: methicillin-resistant Staphylococcus aureus ATCC 43300 (MRS); test: Antimicrobial susceptibility assay, MRS; type: cell-based; settings: for MRS IC50: first value of IC50/MIC
How it was run: as §1

[8] = system: Aspergillus fumigatus ATCC 90906; test: Antimicrobial susceptibility assay, A. fumigatus; type: cell-based; settings: for A. fumigatus IC50: first value of IC50/MIC
How it was run: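 Modified CLSI broth dilution. Test compound dissolved in DMSO, serially diluted in 20% DMSO/saline and plated in duplicate. Inoculum prepared in assay medium to target CFU/mL. Fluorescence (544ex/590em) read before and after incubation. IC50 from percent growth vs concentration. MIC is the lowest concentration with no detectable growth. MFC is taken from 5 μL of each clear well subcultured on agar. Amphotericin B control.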

[9] = system: Mycobacterium intracellulare ATCC 23068; test: Antimicrobial susceptibility assay, M. intracellulare; type: cell-based; settings: for M. intracellulare IC50: first value of IC50/MIC
How it was run: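 Modified Alamar Blue procedure within modified CLSI methods. Test compound in DMSO, serially diluted in 20% DMSO/saline, duplicate wells. Inoculum in assay medium to target CFU/mL. Fluorescence 544ex/590em read before and after incubation. IC50 from percent growth vs concentration. MIC is the lowest concentration with no detectable growth. MBC from 5 μL of clear wells subcultured on agar. Ciprofloxacin control.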

[10] = system: SK-MEL: Human malignant melanoma; test: Cytotoxicity assay; type: cell-based; settings: for SK-MEL IC50: 48 hours, Neutral Red
How it was run: (§2)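 ATCC-sourced cells seeded at 25000 cells/well and incubated 24 h. Test compound was then added at various concentrations for a further 48 h. Viable cells were measured by a modified Neutral Red procedure. IC50 was determined from dose-response curves of percent growth inhibition. Doxorubicin was the positive control and DMSO the vehicle control.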

[11] = system: KB: Human epidermoid carcinoma; test: Cytotoxicity assay; type: cell-based; settings: for KB IC50: 48 hours, Neutral Red
How it was run: as §2

[12] = system: BT-549: Human ductal carcinoma; test: Cytotoxicity assay; type: cell-based; settings: for BT-549 IC50: 48 hours, Neutral Red
How it was run: as §2

[13] = system: SK-OV-3: Human ovarycarcinoma; test: Cytotoxicity assay; type: cell-based; settings: for SK-OV-3 IC50: 48 hours, Neutral Red
How it was run: as §2

[14] = system: LLC-PK11: Pig kidney epithelial; test: Cytotoxicity assay; type: cell-based; settings: 48 hours; Neutral Red
How it was run: as §2

Compound | P. falciparum D6 IC50 [2] | P. falciparum W2 IC50 [3] | VERO cells IC50 [4] | L. donovani IC50 [1] | L. donovani IC90 [1] | C. neoformans IC50 [5] | C. neoformans MIC [5] | E. coli IC50 [6] | MRS IC50 [7] | A. fumigatus IC50 [8] | M. intracellulare IC50 [9] | SK-MEL IC50 [10] | KB IC50 [11] | BT-549 IC50 [12] | SK-OV-3 IC50 [13] | LLC-PK11 IC50 [14] | other results
N=C(N)c1ccc(OCCCCCOc2ccc(C(=N)N)cc2)cc1 [Pentamidine, reference compound] | – | – | – | – | – | – | – | – | – | – | – | – | – | – | – | – | IC50 [1]: 2.1 µg/mL (≈ 6.17 µM); IC90 [1]: 4 µg/mL (≈ 11.7 µM)
6-Hydroxybudmunchiamine K [Compound 2] | 0.16 µg/mL | 0.22 µg/mL | NC (NC = Not cytotoxic (up to the maximum dose tested of 4760 ng/mL)) | 3.4 µg/mL | 7 µg/mL | 10.0 µg/mL | 20.0 µg/mL | -/- (- =Not Active) | -/- (- =Not Active) | -/- (- =Not Active) | -/- (- =Not Active) | 5.8 µg/mL | 6.0 µg/mL | 6.0 µg/mL | 6.5 µg/mL | 5.3 µg/mL | antimicrobial activity against C. neoformans in words [5]: weakly active
C[C@@H]1CC[C@H]2[C@@H](C)C(=O)O[C@@H]3O[C@@]4(C)CC[C@@H]1[C@]32OO4 [Artemisinin, artemisinin, reference compound] | – | – | – | – | – | – | – | – | – | – | – | – | – | – | – | – | IC50 [2]: 0.01 µg/mL (≈ 0.0354 µM); IC50 [3]: 0.006 µg/mL (≈ 0.0213 µM); IC50 ([4]; read-out: VERO cells IC50): > 4.76 µg/mL
CCN(CC)CCCC(C)Nc1ccnc2cc(Cl)ccc12 (stereo not drawn) [Chloroquine, chloroquine, reference compound] | – | – | – | – | – | – | – | – | – | – | – | – | – | – | – | – | IC50 [2]: 0.015 µg/mL (≈ 0.0469 µM); IC50 [3]: 0.135 µg/mL (≈ 0.422 µM); IC50 ([4]; read-out: VERO cells IC50): > 4.76 µg/mL
CCCCCCCCCCCCCCCC1CC(=O)NCCCN(C)CCCCN(C)CCCN1 (stereo not drawn) [Compound 3, 5-Normethylbudmunchiamine K] | 0.14 µg/mL | 0.21 µg/mL | 3 µg/mL | 0.8 µg/mL | 1.3 µg/mL | 1.0 µg/mL | 2.5 µg/mL | 6.5 µg/mL | 6.5 µg/mL | -/- (- =Not Active) | 4.0 µg/mL | 2.0 µg/mL | 2.3 µg/mL | 2.0 µg/mL | 4.8 µg/mL | 2.5 µg/mL | antileishmanial activity compared with pentamidine ([1]; in words): more potent than pentamidine; E. coli MIC ([6]; second value of IC50/MIC): 10.0 µg/mL; MRS MIC ([7]; second value of IC50/MIC): 10.0 µg/mL; M. intracellulare MIC ([9]; second value of IC50/MIC): 20.0 µg/mL
COc1cccc2c1C(=O)c1c(O)c3c(c(O)c1C2=O)C[C@@](O)(C(=O)CO)C[C@@H]3O[C@H]1C[C@H](N)[C@H](O)[C@H](C)O1 [Doxorubicin, reference compound] | – | – | – | – | – | – | – | – | – | – | – | – | – | – | – | – | IC50 ([4]; 48 h, read-out: VERO IC50): > 5 µg/mL; IC50 ([10]; Homo sapiens, 48 h, read-out: SK-MEL IC50): 0.85 µg/mL (≈ 1.56 µM); IC50 ([11]; Homo sapiens, 48 h, read-out: KB IC50): 0.9 µg/mL (≈ 1.66 µM); IC50 ([12]; Homo sapiens, BT-549, 48 h, read-out: BT-549 IC50): 0.9 µg/mL (≈ 1.66 µM); IC50 ([13]; Homo sapiens, SK-OV-3, 48 h, read-out: SK-OV-3 IC50): 0.9 µg/mL (≈ 1.66 µM)
C[C@@H]1[C@H](O)[C@@H](C)/C=C/C=C/C=C/C=C/C=C/C=C/C=C/[C@H](O[C@@H]2O[C@H](C)[C@@H](O)[C@H](N)[C@@H]2O)C[C@@H]2O[C@](O)(C[C@@H](O)C[C@@H](O)[C@H](O)CC[C@@H](O)C[C@@H](O)CC(=O)O[C@H]1C)C[C@H](O)[C@H]2C(=O)O [Amphotericin B, amphotericin B, reference compound] | – | – | – | – | – | – | – | – | – | – | – | – | – | – | – | – | IC50 [1]: 0.32 µg/mL (≈ 0.346 µM); IC90 [1]: 0.8 µg/mL (≈ 0.866 µM); IC50 ([5]; Cryptococcus neoformans, ATCC90113, read-out: C. neoformans IC50): 0.8 µg/mL (≈ 0.866 µM); MIC ([5]; Cryptococcus neoformans, ATCC90113, read-out: C. neoformans MIC): 1.25 µg/mL (≈ 1.35 µM); IC50 ([8]; Aspergillus fumigatus, ATCC90906, read-out: A. fumigatus IC50): 0.6 µg/mL (≈ 0.649 µM); MIC ([8]; Aspergillus fumigatus, ATCC90906, read-out: A. fumigatus MIC): 1.25 µg/mL (≈ 1.35 µM)
O=C(O)c1cn(C2CC2)c2cc(N3CCNCC3)c(F)cc2c1=O [Ciprofloxacin, ciprofloxacin, reference compound] | – | – | – | – | – | – | – | – | – | – | – | – | – | – | – | – | IC50 ([6]; Escherichia coli, ATCC35218, read-out: E. coli IC50): 0.004 µg/mL (≈ 0.0121 µM); IC50 ([7]; Staphylococcus aureus, ATCC43300, read-out: MRS IC50): 0.09 µg/mL (≈ 0.272 µM); MIC ([7]; Staphylococcus aureus, ATCC43300, read-out: MRS MIC): 0.5 µg/mL (≈ 1.51 µM); IC50 ([9]; Mycobacterium intracellulare, ATCC23068, read-out: M. intracellulare IC50): 0.5 µg/mL (≈ 1.51 µM); MIC ([9]; Mycobacterium intracellulare, ATCC23068, read-out: M. intracellulare MIC): 1 µg/mL (≈ 3.02 µM)
6-Hydroxy-5-normethylbudmunchiamine K [Compound 4] | 0.12 µg/mL | 0.27 µg/mL | NC (NC = Not cytotoxic (up to the maximum dose tested of 4760 ng/mL)) | 2.1 µg/mL | 7 µg/mL | 6.0 µg/mL | 10.0 µg/mL | -/- (- =Not Active) | 20.0 µg/mL | -/- (- =Not Active) | 20.0 µg/mL | 5.7 µg/mL | 5.4 µg/mL | 6.0 µg/mL | 6.2 µg/mL | 6.0 µg/mL | antimicrobial activity against C. neoformans in words [5]: weakly active
